Data on 23 compounds can be found in ChEMBL document CHEMBL3763147, “Small Molecule Inhibitors of Ca(2+)-S100B Reveal Two Protein Conformations” (J Med Chem, 2016).

Calls of active or inactive are those of the source. The calls are words filed in the database; no cut-off is given here.

Assay [1] can be described thus: Growth inhibition of human WM115 cells expressing low levels of S100-B by SYBR Green based fluorescence method. In kind it is functional, cell-based. Conditions: WM-115.
The target of assay [2] is T1, Protein S100-B (Rattus norvegicus, UniProt P04631).
T1 sequence (P04631 whole entry): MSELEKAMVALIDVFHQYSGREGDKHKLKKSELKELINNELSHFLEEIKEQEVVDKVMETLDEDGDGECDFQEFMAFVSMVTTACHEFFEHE
Nature of the assay: Displacement of TAMRA-TRTK12 from recombinant rat calcium loaded S100-B by […] analysis.

The target of assay [3] is T1, Protein S100-B. Nature of the assay: Displacement of TAMRA-TRTK12 from recombinant rat calcium loaded S100-B by fluorescence polarization competition assay.
The nature of assay [4]: Growth inhibition of human WM115 cells expressing high levels of S100-B by SYBR Green based fluorescence method. In kind it is functional, cell-based. As to conditions: WM-115.
For assay [5], the target named is T2, Protein S100-B (Rattus norvegicus) (UniProt P04631).
T2 sequence (whole entry): T1 sequence (P04631 whole entry)
Nature of the assay: Displacement of TAMRA-TRTK12 from recombinant rat calcium loaded S100-B at <1 mM by fluorescence polarization competition assay.

The target in assay [6] is T1, Protein S100-B. Put plainly: Binding affinity to recombinant rat calcium loaded S100-B by fluorescence spectrophotometric analysis. The procedure, abridged: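 Competition fluorescence polarization against 10 nM TAMRA-labelled TRTK12 peptide (CapZ residues 265–276) with 1 µM Ca2+-loaded rat S100B. Buffer: 50 mM HEPES pH 7.2, 100 mM KCl, 15 mM NaCl, 10 mM CaCl2, 0.01% Triton X-100, 0.5% DMSO. Compounds titrated from the highest concentration possible. Read at room temperature (ex 544/em 590 nm). KD calculated from the IC50 using the Nikolovska-Coleska equation.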

Assay [7] has as its target T1, Protein S100-B. Nature of the assay: Binding affinity to recombinant rat calcium loaded S100-B by isothermal titration calorimetry.

For `N=C(N)c1ccc(Oc2ccc(-c3cc4ccc(C(=N)N)cc4[nH]3)cc2)cc1`, the EC50 in assay [1] and in assay [4] was less than 1 µM each time. Also, the Kd in assay [2] is 6 µM. In addition, the IC50 in assay [3] is 66.6 µM.
Turning to `c1cc(C2=NCCCN2)ccc1OCCCCCCOc1ccc(C2=NCCCN2)cc1`, the EC50 in assay [1] amounted to 42.7 µM; in assay [4], 44.1 µM. Further, the outcome in assay [5] was inactive.
For `c1cc(C2=NCCCCN2)ccc1OCCCCCOc1ccc(C2=NCCCCN2)cc1`, in that order: 19 µM, 20 µM and “inactive”.
Take `N=C(N)c1ccc(OCCCN(CCCOc2ccc(C(=N)N)cc2)Cc2ccccc2)cc1`: the concentration giving a half-maximal response (EC50) in assay [1] was 41 µM; in assay [4] it was 51.8 µM.
`c1cc(C2=NCCN2)ccc1OCCCCCOc1ccc(C2=NCCN2)cc1`: the EC50 in assay [1] was determined as 38.9 µM; in assay [4], 56.2 µM. The result in assay [5] was inactive.
Take `c1cc(C2=NCCCCN2)ccc1OCCCCCCCOc1ccc(C2=NCCCCN2)cc1`: the EC50 in assay [1] came out at 9.2 µM; in assay [4], 7.8 µM. In addition, the result in assay [5] was inactive.
Take `CCCN(CCCOc1ccc(C(=N)N)cc1)CCCOc1ccc(C(=N)N)cc1`: the EC50 was determined as 500 µM in assay [1] and 864 µM in assay [4].
Regarding `N=C(N)c1ccc(OCCCCCCCOc2ccc(C(=N)N)cc2)cc1` [HEPTAMIDINE], the EC50 in assay [1] is 25.6 µM; in assay [4] it was 11.5 µM.
Consider `c1cc(C2=NCCCN2)ccc1OCCCCCCCCOc1ccc(C2=NCCCN2)cc1`, for which the EC50 in assay [1] is 37.9 µM; in assay [4] it was 24.8 µM. For the same compound, the outcome in assay [5] was inactive.
With `N=C(NCCCCCN)c1ccc(OCCCCCOc2ccc(C(=N)NCCCCCN)cc2)cc1`, the Kd in assay [2] came to 4.6 µM. Also, in assay [3], the IC50 amounted to 51.1 µM.
In the case of `c1cc(C2=NCCN2)ccc1OCCCCCCOc1ccc(C2=NCCN2)cc1`, the 50% effective concentration (EC50) in assay [1] came to 34.5 µM; in assay [4], 52 µM. For the same compound, the outcome in assay [5] was inactive.
Turning to `c1cc(C2=NCCN2)ccc1OCCCCCCCCOc1ccc(C2=NCCN2)cc1`, the EC50 in assay [1] is 24.3 µM; in assay [4] it was 21.8 µM. Moreover, the outcome in assay [5] was inactive.
Take `c1cc(C2=NCCCCN2)ccc1OCCCCCCOc1ccc(C2=NCCCCN2)cc1`: the results for the EC50 in assay [1] and in assay [4] were 301 µM and 264 µM, respectively. The outcome in assay [5] was inactive.
With `N=C(N)c1ccc(OCCCCCCCCOc2ccc(C(=N)N)cc2)cc1`, the EC50 in assay [1] stood at 234 µM; in assay [4], 245 µM.
Turning to `c1cc(C2=NCCCN2)ccc1OCCCCCCCOc1ccc(C2=NCCCN2)cc1`, the figures for the EC50 in assay [1] and in assay [4] were 289 µM and 612 µM, respectively. Besides, the outcome in assay [5] was inactive.
On to `N=C(N)c1ccc(OCCCCCOc2ccc(C(=N)N)cc2)cc1` [PENTAMIDINE], for which the EC50 came to 16.7 µM in assay [1] and 16.3 µM in assay [4]. The results for the Kd in assay [6] and in assay [7] were 44 µM and 50 µM, respectively.
In the case of `CNC(=O)NC(=N)c1ccc(OCCCCCCCOc2ccc(C(=N)NC(=O)NC)cc2)cc1`, the EC50 was determined as 146 µM in assay [1] and 131 µM in assay [4]. The Kd in assay [2] was found to be 89.5 µM. For the same compound, the IC50 in assay [3] amounted to 982 µM.
`c1cc(C2=NCCN2)ccc1OCCCCCCCOc1ccc(C2=NCCN2)cc1`: the EC50 in assay [1] was 21.2 µM; in assay [4], 32.2 µM. Besides, the Kd in assay [2] came to 203 µM. For the same compound, the outcome in assay [5] was inactive.
For the compound `c1cc(C2=NCCCN2)ccc1OCCCCCOc1ccc(C2=NCCCN2)cc1`, the EC50 in assay [1] amounted to 284 µM; in assay [4] it was 203 µM. Besides, in assay [5], the result was inactive.
As for `N=C(NCCCCCCCN)c1ccc(OCCCCCCCCOc2ccc(C(=N)NCCCCCCCN)cc2)cc1`, the EC50 in assay [1] was 45.8 µM; in assay [4] it was 46.3 µM. The Kd in assay [2] stood at 1.6 µM. For the same compound, the IC50 in assay [3] stood at 18.3 µM.
With `N=C(NCCCCCCCN)c1ccc(OCCCCCCCOc2ccc(C(=N)NCCCCCCCN)cc2)cc1`, the EC50 turned out to be 25.4 µM in assay [1] and 24.3 µM in assay [4]. Also, in assay [2], the Kd worked out at 0.5 µM. The IC50 in assay [3] came to 6.7 µM.
With `c1cc(C2=NCCCCN2)ccc1OCCCCCCCCOc1ccc(C2=NCCCCN2)cc1`, the figures for the EC50 in assay [1] and in assay [4] were 4.8 µM and 5.4 µM, respectively. Besides, the result in assay [5] was inactive.
With `N=C(NC(=O)Nc1ccccc1)c1ccc(OCCCCCCCOc2ccc(C(=N)NC(=O)Nc3ccccc3)cc2)cc1`, the figures for the EC50 in assay [1] and in assay [4] were 0.5 µM and 0.4 µM, respectively.
